CHRM4 antagonist: human M4 muscarinic receptor antagonists, primary screen, CHO cells, Fluo-8 calcium fluorescence; Muscarinic acetylcholine receptor M4 (Homo sapiens), P08173; 360,000 tested, 0.73% active; CHO-hM4 cells, ACh EC80; inhibition, % at 3 µM;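 active means inhibition above its plate's cutoff, the mean inhibition of sample wells plus 3 SD, cut at about 27% in these data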;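 further: 0% = acetylcholine EC80 with DMSO and 100% = DMSO without agonist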
M5 ag: human M5 muscarinic receptor agonists, primary screen, CHO-K1 cells, Fluo-8 calcium fluorescence; CHO-K1 hM5 cells; 0% DMSO wells, 100% maximal acetylcholine response; activation, % at 3 µM; 360,000 tested, 0.19% active;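 active means activation above the run's mean over test compounds plus 3 SD, cut at about 23% in these data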;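 further: signal is peak over basal fluorescence ratio across the kinetic read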
Target sequence (P08912 whole entry, looked up): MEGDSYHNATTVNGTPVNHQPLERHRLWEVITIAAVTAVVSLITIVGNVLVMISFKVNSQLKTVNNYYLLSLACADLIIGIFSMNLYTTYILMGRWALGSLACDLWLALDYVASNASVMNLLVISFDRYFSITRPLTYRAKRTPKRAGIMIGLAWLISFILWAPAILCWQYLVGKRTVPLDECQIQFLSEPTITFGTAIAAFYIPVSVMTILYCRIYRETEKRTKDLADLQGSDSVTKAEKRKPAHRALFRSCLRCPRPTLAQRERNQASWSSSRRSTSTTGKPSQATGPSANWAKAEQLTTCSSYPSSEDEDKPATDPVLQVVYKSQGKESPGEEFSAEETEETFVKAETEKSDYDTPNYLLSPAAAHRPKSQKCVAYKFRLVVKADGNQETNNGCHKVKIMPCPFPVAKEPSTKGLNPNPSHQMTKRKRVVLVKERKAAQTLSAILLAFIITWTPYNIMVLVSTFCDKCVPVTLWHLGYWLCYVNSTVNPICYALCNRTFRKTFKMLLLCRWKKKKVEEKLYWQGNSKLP
M4 ag: human M4 muscarinic receptor agonists, primary screen, CHO-K1 cells, Fluo-8 calcium fluorescence; CHO-K1 hM4/Gqi5; vehicle 0%, full acetylcholine response 100%; AID 624127, 2012; activation, % at 3 µM; 360,000 tested, 0.14% active;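 active means activation above the run mean over all test wells plus 3 SD, cut at about 32% in these data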;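 further: peak over basal fluorescence ratio per well then scaled between controls; 0% = DMSO wells and 100% = acetylcholine at EC100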
M5 antag: human M5 muscarinic receptor antagonists, primary screen, CHO cells, Fluo-8 calcium fluorescence. Muscarinic acetylcholine receptor M5 (Homo sapiens), P08912. CHO-hM5 cells, ACh EC80. inhibition, % at 3 µM. 360,000 tested, 0.59% active;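 active means inhibition above a per-plate cutoff, the mean of that plate's test compounds plus 3 SD, cut at about 27% in these data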;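 further: 0% = acetylcholine EC80 with DMSO and 100% = DMSO without agonist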
M5 PAM: human M5 muscarinic receptor positive allosteric modulators, primary screen, CHO-K1 cells, Fluo-8 calcium fluorescence | activation, % at 3 µM | AID 624038, 2012 | CHO-K1 hM5, ACh EC20 PAM; 0% = ACh EC20, 100% = ACh EC100 | 360,000 tested, 0.3% active;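 active means activation above the run cutoff, the mean activation of all test compounds plus 3 SD, cut at about 18% in these data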
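Measured by: Fluo-8 calcium fluorescence; material: human M5 receptor in CHO-K1 cells; schedule: Post-acetylcholine fluorescence recording 140 s; benchmarks: low control EC20 acetylcholine (0%), high control EC100 acetylcholine (100%); read-out: Max/basal fluorescence ratio as % of EC20–EC100 ACh window; compound: single dose, 3 µM nominal final test concentration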
CHRM4 PAM: human M4 muscarinic receptor positive allosteric modulators, primary screen, CHO-K1 cells, Fluo-8 calcium fluorescence; Muscarinic acetylcholine receptor M4 (Homo sapiens), P08173; activation, % at 3 µM; AID 624126, 2012; 360,000 tested, 0.4% active; CHO-K1 hM4/Gqi5, ACh EC20; 0% = ACh EC20, 100% = maximal ACh;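 active means activation above its plate's cutoff, the mean activation of sample wells plus 3 SD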
An asterisk follows results filed as active; ! = a repeat was not active. Compounds with a hit are over-represented: about 1.8% of the library has one in this group of screens.

SMILES | CHRM4 antagonist | M5 ag | M4 ag | M5 antag | M5 PAM | CHRM4 PAM
Cc1ccc(N2CC(C(=O)Nc3nc4ccc(S(C)(=O)=O)cc4s3)CC2=O)cc1 (stereo unspecified) | 14 | -1 | 2 | 2 | 0 | -5
Cc1ccccc1C(O)c1cccnc1 (stereo unspecified) | -10 | -1 | 1 | 0 | 3 | 4
Cc1cc(C(=O)CSc2nnc(-c3ccccc3)n2-c2ccccc2)c(C)n1-c1ncn[nH]1 | -4 | 6 | 0 | -2 | 0 | 26*
O=C(Nc1cccnc1)OCc1ccccc1 | -1 | 9 | 2 | -37 | -2 | 2
C[C@H](CO)N1C[C@H](C)[C@@H](CN(C)S(=O)(=O)c2ccc3ccccc3c2)OCc2cnnn2CCCC1=O | -15 | 0 | 0 | -9 | -1 | 12
O=C(COC(=O)c1cc([N+](=O)[O-])ccc1NCCO)Nc1ccc2c(c1)OCO2 | -3 | 0 | 4 | 16 | -8 | -5
COC(=O)c1cc(CNC(=O)Cc2ccsc2)ccc1OC | 98* | -2 | -1 | 10 | -3 | -22
NS(=O)(=O)c1cccc(NC(=O)c2ccccc2NS(=O)(=O)c2ccc(F)cc2)c1 | -3 | -2 | -1 | 0 | 2 | 1
CN1C/C(=C/c2ccccc2[N+](=O)[O-])C(=O)/C(=C\c2ccccc2[N+](=O)[O-])C1 | -11 | -5 | 2 | -4 | -1 | 4
O=C1NC(=NCc2ccccc2)NC1(c1ccccc1)c1ccccc1 | -11 | 0 | 0 | 11 | -1 | 8
Oc1ccccc1/C=N/N1CCCCC1 | 0 | 5 | 0 | 30* | -8 | -3
CC(=O)OCC(=O)[C@H]1CC[C@H]2[C@@H]3CCC4=CC(=O)CC[C@]4(C)[C@H]3CC[C@]12C | 57* | 0 | 2 | 20 | -19 | -17
CCN1/C(=C/C(C)=C/c2sc3ccccc3[n+]2CC)Sc2ccccc21 | 34* | 3 | 9 | 42* | -18 | -18
O=[N+]([O-])c1ccc(CSc2nnc(-c3cccnc3)o2)cc1 | 5 | 6 | -1 | -11 | 22* | -5
Cc1ccc(N2C(=O)[C@@H]3[C@H](C2=O)C2c4ccccc4C=NN2[C@@H]3C(=O)c2ccc(Cl)cc2)cc1 (stereo partly specified) | -12 | -3 | 4 | 27* | -10 | 7
OC[C@@H]1CN(Cc2ccc(F)cc2)C[C@H](n2cnc3c(NCc4ccncc4)ncnc32)O1 | -15 | 1 | 4 | 2 | -1 | 4
COc1cc2cc(C(=O)NCCc3c[nH]c4ccccc34)c(N)nc2cc1OC | 7 | 24* | 33* | 25 | -22 | -3
CC1CNCCN1S(=O)(=O)c1cccc2cnccc12 (stereo unspecified) | -5 | 52*! | 6 | 4 | -19 | -2
COc1ccc(NC(=O)Nc2ccc3c(c2)C(=O)N([C@H](C)CO)C[C@H](C)[C@@H](CN(C)S(C)(=O)=O)O3)cc1 | -8 | 3 | 1 | 1 | 2 | 11
Cc1cc(OCC(=O)Nc2cccc(S(=O)(=O)N3CCCCC3)c2)ccc1Cl | 4 | 2 | 5 | 14 | -15 | -7
COc1ccccc1N1CCN(C(=O)c2ccc(CS(=O)(=O)c3ccccc3OC)o2)CC1 | 3 | 34* | 14 | 7 | -16 | -10
Cn1c(=O)c2[nH]c(C3CC=CCC3)nc2n(C)c1=O (stereo unspecified) | -5 | 3 | 1 | 7 | 5 | -1
CCNC(=O)C1(C)CCCN(C(=O)Cc2ccc(OC)c(OC)c2)C1 (stereo unspecified) | -6 | 0 | 0 | 1 | -4 | 10
CCOc1cc(C2NC(=O)NC(C)=C2C(=O)OCC2CCCCC2)ccc1O (stereo unspecified) | 0 | -5 | 3 | 29* | -14 | -3
COc1ccc(C(=O)N/C(=C\c2cn(C)c3ccccc23)C(=O)N2CCOCC2)cc1 | -30 | -2 | 1 | -8 | 0 | 5
SMILES | CHRM4 antagonist | M5 ag | M4 ag | M5 antag | M5 PAM | CHRM4 PAM
CC(=NNc1nc2ccccc2o1)c1ncccn1 | 58* | 6 | 6 | 51* | -20 | -1
N#Cc1cc(C(=O)c2cc(F)ccc2O)cn(-c2nccs2)c1=O | 20 | 62* | 96* | 29* | -23 | -43
CCc1nc2ccc(C(=O)N(CC)CCN(C)C)cn2c1N(C)CCCc1ccccc1 | 27* | -2 | 1 | 4 | -11 | -15
CN(CC(=O)Nc1ccccc1Cl)C(=O)c1cccc(S(=O)(=O)N2CCN(Cc3ccccc3)CC2)c1 | 2 | 3 | 14 | 20 | -19 | -6
CCN(CC)CCCOC(=O)C1(c2ccccc2)CCCC1 | 96* | -11 | 1 | 99* | -16 | -22
COc1ccc(C(c2nnnn2C2CCCCC2)N2CCN(C/C=C/c3ccccc3)CC2)cc1 (stereo unspecified) | 31* | -7 | 1 | 58* | -22 | -16
COCC(=O)N(Cc1cc2cc(C)ccc2[nH]c1=O)c1ccccc1 | -21 | 0 | 2 | -2 | 6 | 23*
Cc1ccc(-c2csc(NC(=O)c3ccc4c(=O)n5c(nc4c3)CCCCC5)n2)cc1 | 0 | 2 | 2 | -2 | 8 | 23*
NS(=O)(=O)c1ccc(N2CCN(C(=O)c3ccco3)CC2)nc1 | 5 | 1 | 2 | 14 | -2 | 3
Cc1nn(-c2ccccc2)c(N)c1Sc1cccc([N+](=O)[O-])c1 | -11 | -5 | 7 | 7 | -11 | -11
c1ccc2c(-c3cccc4nccn34)cncc2c1 | -2 | -4 | 2 | 3 | -5 | 0
O=C(Nc1cccc(NC(=O)c2ccc(-c3ccc(Br)cc3)o2)c1)c1ccco1 | 32* | -1 | 12 | 31* | -19 | -22
CN(C)c1ccc(CC(=O)N2CCCC(c3cc(C(=O)Nc4ccc(F)c(Cl)c4)no3)C2)cc1 (stereo unspecified) | 28* | 3 | 16 | 17 | -12 | -13

Screening results as filed in PubChem.
